ChEMBL document CHEMBL4184298, “Development of Potent Inhibitors of Receptor Tyrosine Kinases by Ligand-Based Drug Design and Target-Biased Phenotypic Screening” (J Med Chem, 2018)
Activity calls are given as the source filed them. No cut-off for these calls is given here.

Key:
[1] = target: T1, Tyrosine-protein kinase receptor UFO (Homo sapiens, UniProt P30530); experiment: Inhibition of wild-type human partial length AXL (R497 to Y821 residues) expressed in bacterial expression system using poly [Glu, Try] 4:1 as substrate in presence of [gamma-33P]ATP
T1 sequence (P30530 whole entry): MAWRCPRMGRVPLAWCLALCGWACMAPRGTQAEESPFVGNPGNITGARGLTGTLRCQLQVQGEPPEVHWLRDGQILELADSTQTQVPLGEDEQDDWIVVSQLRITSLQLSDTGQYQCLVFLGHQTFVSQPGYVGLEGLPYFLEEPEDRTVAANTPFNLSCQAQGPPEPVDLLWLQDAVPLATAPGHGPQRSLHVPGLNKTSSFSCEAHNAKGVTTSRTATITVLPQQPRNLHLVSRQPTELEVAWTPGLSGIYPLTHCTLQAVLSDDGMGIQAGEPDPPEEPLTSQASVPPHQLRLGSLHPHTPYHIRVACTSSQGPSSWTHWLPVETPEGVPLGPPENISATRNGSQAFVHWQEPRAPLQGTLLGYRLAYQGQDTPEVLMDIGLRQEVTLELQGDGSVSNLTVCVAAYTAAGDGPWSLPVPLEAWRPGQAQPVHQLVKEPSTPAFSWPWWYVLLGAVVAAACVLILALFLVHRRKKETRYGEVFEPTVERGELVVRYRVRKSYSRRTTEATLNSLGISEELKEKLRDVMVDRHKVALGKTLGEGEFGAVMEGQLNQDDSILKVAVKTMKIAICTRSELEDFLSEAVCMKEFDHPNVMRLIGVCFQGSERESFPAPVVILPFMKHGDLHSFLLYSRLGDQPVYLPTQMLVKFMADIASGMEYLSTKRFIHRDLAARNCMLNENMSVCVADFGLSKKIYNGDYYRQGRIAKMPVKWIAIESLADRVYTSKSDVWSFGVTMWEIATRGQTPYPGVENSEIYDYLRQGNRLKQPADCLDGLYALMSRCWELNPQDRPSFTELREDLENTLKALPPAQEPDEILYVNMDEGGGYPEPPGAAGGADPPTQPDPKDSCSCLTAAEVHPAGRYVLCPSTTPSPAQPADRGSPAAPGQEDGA

[2] = (§1) Antiproliferative activity against mouse AXL-positive Breast cancer cells after 5 days by PrestoBlue assay; type: functional; conditions: 120 h
How it was run: (§2)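 Cell proliferation: AXL+ cells were exposed to 8-point half-log dilutions (0.03–100 μM). Viability was read with PrestoBlue reagent on day 5.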

[3] = target: Vascular endothelial growth factor receptor 2 (Homo sapiens, UniProt P35968); experiment: Inhibition of wild-type human partial length VEGFR2 (R787 to P1253 residues) expressed in mammalian expression system using poly [Glu, Try] 4:1 as substrate in presence of [gamma-33P]ATP
Sequence of Vascular endothelial growth factor receptor 2 (P35968 whole entry, the tested form may be a part): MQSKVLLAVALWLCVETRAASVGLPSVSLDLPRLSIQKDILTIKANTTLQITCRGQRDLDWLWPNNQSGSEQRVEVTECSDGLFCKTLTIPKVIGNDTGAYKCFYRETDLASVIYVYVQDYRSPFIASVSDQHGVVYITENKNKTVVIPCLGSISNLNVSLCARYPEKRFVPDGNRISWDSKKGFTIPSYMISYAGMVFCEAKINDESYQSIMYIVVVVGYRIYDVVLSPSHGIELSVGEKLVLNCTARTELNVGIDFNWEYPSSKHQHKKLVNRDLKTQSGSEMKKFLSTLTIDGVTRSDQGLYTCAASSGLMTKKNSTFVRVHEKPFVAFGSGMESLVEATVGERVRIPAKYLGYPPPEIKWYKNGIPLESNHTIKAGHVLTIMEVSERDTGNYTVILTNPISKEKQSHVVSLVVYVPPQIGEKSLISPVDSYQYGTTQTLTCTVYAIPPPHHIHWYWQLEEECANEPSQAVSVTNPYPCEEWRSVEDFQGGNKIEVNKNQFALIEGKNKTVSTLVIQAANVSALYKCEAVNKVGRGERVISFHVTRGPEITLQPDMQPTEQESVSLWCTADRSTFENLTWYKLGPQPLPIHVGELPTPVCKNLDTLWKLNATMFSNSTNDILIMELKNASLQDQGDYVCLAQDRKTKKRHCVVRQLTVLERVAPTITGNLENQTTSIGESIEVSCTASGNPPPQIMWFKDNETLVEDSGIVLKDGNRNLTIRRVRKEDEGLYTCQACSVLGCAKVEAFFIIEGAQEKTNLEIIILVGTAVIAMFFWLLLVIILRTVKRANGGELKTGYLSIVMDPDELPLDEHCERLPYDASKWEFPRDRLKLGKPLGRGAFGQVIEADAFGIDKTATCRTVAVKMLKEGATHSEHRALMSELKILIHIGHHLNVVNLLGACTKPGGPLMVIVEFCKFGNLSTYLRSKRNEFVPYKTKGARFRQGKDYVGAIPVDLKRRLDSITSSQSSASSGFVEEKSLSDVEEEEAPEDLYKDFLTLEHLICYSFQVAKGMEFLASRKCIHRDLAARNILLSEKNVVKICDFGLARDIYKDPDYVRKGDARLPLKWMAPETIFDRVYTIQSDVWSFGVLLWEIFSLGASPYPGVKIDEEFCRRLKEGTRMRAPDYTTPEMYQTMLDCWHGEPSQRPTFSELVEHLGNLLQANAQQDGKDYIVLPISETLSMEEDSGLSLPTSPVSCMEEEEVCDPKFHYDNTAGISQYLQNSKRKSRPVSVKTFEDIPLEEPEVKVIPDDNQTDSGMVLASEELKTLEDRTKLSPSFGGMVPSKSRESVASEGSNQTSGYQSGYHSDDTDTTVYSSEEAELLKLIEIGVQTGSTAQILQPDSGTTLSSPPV

[4] = target: Proto-oncogene tyrosine-protein kinase Src (Homo sapiens, UniProt P12931); experiment: Inhibition of wild-type human partial length SRC (L240 to L536 residues) expressed in bacterial expression system using poly [Glu, Try] 4:1 as substrate in presence of [gamma-33P]ATP
Sequence of Proto-oncogene tyrosine-protein kinase Src (P12931 2-536 limits assumed): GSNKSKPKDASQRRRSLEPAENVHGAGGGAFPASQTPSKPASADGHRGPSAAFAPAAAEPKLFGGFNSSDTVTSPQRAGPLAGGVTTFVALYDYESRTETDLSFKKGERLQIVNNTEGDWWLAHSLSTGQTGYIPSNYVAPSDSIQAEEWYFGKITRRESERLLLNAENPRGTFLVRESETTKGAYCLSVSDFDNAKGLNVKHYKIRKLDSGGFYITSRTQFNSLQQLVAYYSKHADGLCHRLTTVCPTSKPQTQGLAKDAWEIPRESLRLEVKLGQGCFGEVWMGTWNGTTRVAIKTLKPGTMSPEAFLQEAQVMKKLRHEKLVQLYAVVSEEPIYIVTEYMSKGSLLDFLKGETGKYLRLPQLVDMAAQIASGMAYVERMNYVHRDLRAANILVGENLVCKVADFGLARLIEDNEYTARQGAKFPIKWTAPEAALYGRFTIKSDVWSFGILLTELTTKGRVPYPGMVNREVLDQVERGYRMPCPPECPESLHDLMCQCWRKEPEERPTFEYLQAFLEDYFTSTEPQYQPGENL

[5] = target: RAC-alpha serine/threonine-protein kinase (Homo sapiens, UniProt P31749); experiment: Inhibition of AKT (unknown origin) using poly [Glu, Try] 4:1 as substrate in presence of [gamma-33P]ATP
Sequence of RAC-alpha serine/threonine-protein kinase (P31749 whole entry): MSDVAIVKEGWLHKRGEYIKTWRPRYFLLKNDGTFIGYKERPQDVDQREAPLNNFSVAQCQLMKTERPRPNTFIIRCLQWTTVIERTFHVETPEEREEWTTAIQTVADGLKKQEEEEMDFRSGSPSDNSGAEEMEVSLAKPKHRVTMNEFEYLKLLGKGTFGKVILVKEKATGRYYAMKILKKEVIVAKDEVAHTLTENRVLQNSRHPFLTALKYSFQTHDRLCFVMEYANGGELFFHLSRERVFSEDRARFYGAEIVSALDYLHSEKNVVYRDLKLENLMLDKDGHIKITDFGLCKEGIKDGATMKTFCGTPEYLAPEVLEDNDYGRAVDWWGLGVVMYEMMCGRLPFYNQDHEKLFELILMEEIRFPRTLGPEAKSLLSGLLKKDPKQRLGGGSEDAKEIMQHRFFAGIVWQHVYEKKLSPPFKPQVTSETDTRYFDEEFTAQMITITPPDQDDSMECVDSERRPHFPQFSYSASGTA
How it was run: (§3)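 Radiometric assay on recombinant kinase: ³³P incorporation into the kinase substrate was measured and activity was expressed relative to a DMSO control.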

[6] = target: T2, Tyrosine-protein kinase Mer (Homo sapiens, UniProt Q12866); experiment: Inhibition of wild-type human partial length MER (R557 to L884 residues) expressed in bacterial expression system using poly [Glu, Try] 4:1 as substrate in presence of [gamma-33P]ATP
T2 sequence (Q12866 whole entry): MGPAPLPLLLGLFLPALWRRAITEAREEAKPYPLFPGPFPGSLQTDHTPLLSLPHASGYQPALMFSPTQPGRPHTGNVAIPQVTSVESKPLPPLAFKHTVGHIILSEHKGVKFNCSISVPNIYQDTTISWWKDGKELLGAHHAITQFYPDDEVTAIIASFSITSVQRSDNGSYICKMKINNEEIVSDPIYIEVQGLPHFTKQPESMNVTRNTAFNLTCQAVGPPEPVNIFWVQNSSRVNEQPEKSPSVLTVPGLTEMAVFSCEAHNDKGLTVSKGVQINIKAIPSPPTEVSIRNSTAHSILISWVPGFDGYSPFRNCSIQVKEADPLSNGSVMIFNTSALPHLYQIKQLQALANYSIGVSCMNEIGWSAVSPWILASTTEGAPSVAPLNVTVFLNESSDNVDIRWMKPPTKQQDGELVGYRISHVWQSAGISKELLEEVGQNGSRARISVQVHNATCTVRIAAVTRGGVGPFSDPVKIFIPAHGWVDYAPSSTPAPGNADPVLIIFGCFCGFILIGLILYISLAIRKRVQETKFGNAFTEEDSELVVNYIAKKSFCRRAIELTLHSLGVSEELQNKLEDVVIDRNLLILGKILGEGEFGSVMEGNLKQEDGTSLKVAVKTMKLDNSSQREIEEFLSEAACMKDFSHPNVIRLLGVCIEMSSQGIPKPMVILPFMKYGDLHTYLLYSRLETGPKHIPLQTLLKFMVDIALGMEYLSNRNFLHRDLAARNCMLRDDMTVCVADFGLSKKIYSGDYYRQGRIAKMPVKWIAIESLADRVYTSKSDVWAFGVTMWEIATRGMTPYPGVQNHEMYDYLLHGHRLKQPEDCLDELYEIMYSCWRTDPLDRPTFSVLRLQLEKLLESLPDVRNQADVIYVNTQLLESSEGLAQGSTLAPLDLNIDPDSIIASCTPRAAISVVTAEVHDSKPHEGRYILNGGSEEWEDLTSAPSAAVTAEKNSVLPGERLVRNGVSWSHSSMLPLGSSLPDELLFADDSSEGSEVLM

Mus musculus = organism: Mus musculus; experiment: as §1; type: functional; how it was run: as §2
MOLM-13 = experiment: Antiproliferative activity against human MOLM13 cells after 5 days by PrestoBlue assay; type: functional, cell-based
MV4-11 = experiment: Antiproliferative activity against human MV4-11 cells after 5 days by PrestoBlue assay; type: functional, cell-based
[7] = target: Receptor-type tyrosine-protein kinase FLT3 (Homo sapiens, UniProt P36888, ITD); experiment: Inhibition of human partial length FLT3 ITD mutant expressed in bacterial expression system using poly [Glu, Try] 4:1 as substrate in presence of [gamma-33P]ATP
Sequence of Receptor-type tyrosine-protein kinase FLT3 (P36888 whole entry, looked up, change not shown): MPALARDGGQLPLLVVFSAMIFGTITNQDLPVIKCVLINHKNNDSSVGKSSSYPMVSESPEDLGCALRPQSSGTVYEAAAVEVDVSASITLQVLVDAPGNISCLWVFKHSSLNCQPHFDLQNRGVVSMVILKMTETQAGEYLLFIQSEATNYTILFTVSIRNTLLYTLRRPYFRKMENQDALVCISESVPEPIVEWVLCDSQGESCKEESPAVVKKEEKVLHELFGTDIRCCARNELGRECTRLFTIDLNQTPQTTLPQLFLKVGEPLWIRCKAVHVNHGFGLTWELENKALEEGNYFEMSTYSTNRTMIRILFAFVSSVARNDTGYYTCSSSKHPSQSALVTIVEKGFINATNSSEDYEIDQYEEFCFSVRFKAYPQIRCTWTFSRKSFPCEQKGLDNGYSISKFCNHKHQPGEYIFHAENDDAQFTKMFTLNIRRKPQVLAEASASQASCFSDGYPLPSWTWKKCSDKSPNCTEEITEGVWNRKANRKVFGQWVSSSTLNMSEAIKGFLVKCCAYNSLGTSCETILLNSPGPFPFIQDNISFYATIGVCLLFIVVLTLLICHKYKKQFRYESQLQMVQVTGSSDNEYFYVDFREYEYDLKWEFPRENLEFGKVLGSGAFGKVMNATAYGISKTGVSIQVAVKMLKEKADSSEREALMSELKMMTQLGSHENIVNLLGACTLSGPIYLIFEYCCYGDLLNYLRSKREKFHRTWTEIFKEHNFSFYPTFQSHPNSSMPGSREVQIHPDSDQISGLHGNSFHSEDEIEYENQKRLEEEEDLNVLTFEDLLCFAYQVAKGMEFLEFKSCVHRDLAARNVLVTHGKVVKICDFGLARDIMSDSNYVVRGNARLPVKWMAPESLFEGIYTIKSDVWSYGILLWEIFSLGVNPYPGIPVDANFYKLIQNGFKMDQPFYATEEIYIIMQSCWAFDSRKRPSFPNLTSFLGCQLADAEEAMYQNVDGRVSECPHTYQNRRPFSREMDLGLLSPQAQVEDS
How it was run: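 Recombinant kinase assays were run radiometrically by an outside contract service. Activity was read as 33P incorporation into each kinase's substrate and expressed relative to a DMSO control.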

[8] = target: Epithelial discoidin domain-containing receptor 1 (Homo sapiens, UniProt Q08345); experiment: Inhibition of wild-type human partial length DDR1 (R565 to V876 residues) expressed in bacterial expression system using poly [Glu, Try] 4:1 as substrate in presence of [gamma-33P]ATP; how it was run: as §3
Sequence of Epithelial discoidin domain-containing receptor 1 (Q08345 whole entry, the tested form may be a part): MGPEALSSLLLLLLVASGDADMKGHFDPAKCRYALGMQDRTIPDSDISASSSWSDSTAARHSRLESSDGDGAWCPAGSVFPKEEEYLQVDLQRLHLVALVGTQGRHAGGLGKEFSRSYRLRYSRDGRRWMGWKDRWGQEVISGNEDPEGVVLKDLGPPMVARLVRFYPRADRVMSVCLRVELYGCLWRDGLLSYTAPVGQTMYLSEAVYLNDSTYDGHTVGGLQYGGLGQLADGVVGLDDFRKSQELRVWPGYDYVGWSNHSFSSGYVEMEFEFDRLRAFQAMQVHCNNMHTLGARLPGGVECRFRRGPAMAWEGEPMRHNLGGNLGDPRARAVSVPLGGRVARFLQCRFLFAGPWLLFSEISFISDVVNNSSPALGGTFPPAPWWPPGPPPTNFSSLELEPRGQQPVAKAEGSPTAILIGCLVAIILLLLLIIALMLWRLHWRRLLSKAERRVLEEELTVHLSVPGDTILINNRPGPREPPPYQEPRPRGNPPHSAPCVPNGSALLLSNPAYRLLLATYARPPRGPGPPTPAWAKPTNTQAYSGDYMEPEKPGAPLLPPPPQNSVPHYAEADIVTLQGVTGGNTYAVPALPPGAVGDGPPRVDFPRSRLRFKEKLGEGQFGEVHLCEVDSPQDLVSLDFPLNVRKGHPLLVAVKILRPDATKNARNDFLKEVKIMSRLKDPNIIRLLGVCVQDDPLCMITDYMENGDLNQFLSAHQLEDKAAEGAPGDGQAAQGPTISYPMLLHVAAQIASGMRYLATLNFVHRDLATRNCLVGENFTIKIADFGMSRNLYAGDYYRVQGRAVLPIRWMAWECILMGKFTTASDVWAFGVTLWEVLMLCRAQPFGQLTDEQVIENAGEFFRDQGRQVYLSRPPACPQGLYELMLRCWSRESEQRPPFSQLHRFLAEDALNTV

| SMILES | IC50 [1] [µM] | EC50 [2] [µM] | IC50 [3] [µM] | IC50 [4] [µM] | IC50 [5] [µM] | IC50 [6] [µM] | Activity (Mus musculus) | Activity (MOLM-13) | Activity (MV4-11) | IC50 [7] [µM] | IC50 [8] [µM] |
| --- | --- | --- | --- | --- | --- | --- | --- | --- | --- | --- | --- |
| CNc1ncc2c(-c3ccc(OC)cc3)nn(CC3OCCO3)c2n1 | 1.3 | ≤ 10 | 7.5 | 7.2 | > 10 | 8.7 | – | – | – | – | – |
| CNc1ncc2c(-c3ccc(N4CCNCC4)nc3)nn(CC3OCCO3)c2n1 | 0.53 | ≤ 10 | 4.5 | 0.89 | > 10 | 6.2 | – | – | – | – | – |
| CCN1CCN(c2ccc(-c3nn(Cc4cn(Cc5ccccc5)nn4)c4nc(NC)ncc34)cn2)CC1 | > 10 | – | 7.7 | > 10 | 1.9 | > 10 | inactive | – | – | – | – |
| CNc1ncc2c(-c3ccc(N4CCN(C)CC4)nc3)nn(Cc3cn(Cc4ccccc4)nn3)c2n1 | 0.38 | – | 7.6 | 8.3 | > 10 | 2 | inactive | – | – | – | – |
| CNc1ncc2c(-c3ccc(N4CCN(C)CC4)nc3)nn(CC3CCCC3)c2n1 | 0.07 | – | 0.4 | 0.8 | > 10 | 0.48 | – | Active | Active | 0.03 | 0.1 |
| CNc1ncc2c(-c3ccc(N4CCNCC4)nc3)nn(Cc3cn(-c4ccsc4C(=O)OC)nn3)c2n1 | 0.78 | – | > 10 | > 10 | > 10 | 8.9 | Active | – | – | – | – |
| CNc1ncc2c(-c3ccc(N4CCNCC4)nc3)nn(CC3CCCC3)c2n1 | 0.12 | 0.83 | 0.69 | 1.1 | > 10 | 0.64 | – | – | – | – | – |
| Nc1nc(Nc2ccc3c(c2)CC[C@@H](N2CCCC2)CC3)nn1-c1cc2c(nn1)-c1ccccc1CCC2 [BEMCENTINIB] | – | – | – | – | > 10 | – | – | Active | Active | 0.006 | 0.02 |
| CNc1ncc2c(-c3ccc(N4CCN(C(=O)C(C)(C)C)CC4)nc3)nn(CC3CCCC3)c2n1 | 7.2 | – | > 10 | > 10 | > 10 | > 10 | – | – | – | – | – |
| CNc1ncc2c(-c3ccc(N4CCN(C(=O)C(C)(C)C)CC4)nc3)nn(Cc3cn(Cc4ccccc4)nn3)c2n1 | 0.76 | – | > 10 | > 10 | > 10 | 5.4 | inactive | – | – | – | – |
| CCN1CCN(c2ccc(-c3nn(CC4CCCC4)c4nc(NC)ncc34)cn2)CC1 | 0.26 | – | 1.9 | 3.6 | > 10 | 2.5 | – | – | – | – | – |
| CNc1ncc2c(-c3ccc(N4CCNCC4)cc3)nn(Cc3cn(Cc4ccccc4)nn3)c2n1 | > 10 | – | > 10 | > 10 | > 10 | > 10 | inactive | – | – | – | – |
